Bioassay records as filed in PubChem.
UBC9 SUMO inh = blocks human SUMOylation mediated by UBC9. inhibition, % at 35 µM. HTRF SUMOylation assay, SAE1/SAE2 + UBC9, in vitro. P63279. AID 2006. hit rate 0.36% among 290,000; in the data active means inhibition above about 50%, passing the limit was not always enough
Target sequence (P63279 whole entry, looked up): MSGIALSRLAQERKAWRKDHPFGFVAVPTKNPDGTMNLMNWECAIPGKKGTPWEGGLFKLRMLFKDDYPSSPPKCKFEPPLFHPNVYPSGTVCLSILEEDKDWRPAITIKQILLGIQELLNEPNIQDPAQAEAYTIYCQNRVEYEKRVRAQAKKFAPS
CSN deneddyl inh = blocks human CSN-mediated cullin deneddylation | Purified CSN, SCF-Nedd8-OG deneddylation, fluorescence polarization | inhibition, % at 12.5 µM | hit rate 0.38% among 360,000;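 active means pattern-corrected inhibition above about 35%, with an unprinted fluorescence ratio check between 0.5 and 1.5, limit read from the data, passing the limit was not always enough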
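Test system: Human Csn5 produced in HEK293T cells | Compound: 12.5 µM single point | Times: 90 min, room temperature | Signal: Fluorescence polarization readout | Read-out basis: % inhibition of substrate cleavage by Csn5 | Controls: no-enzyme wells high, enzyme-with-substrate wells low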
Rpn11 inh = Rpn11 (human) deubiquitinase inhibition; human 26S proteasome, Ub4-pepOG fluorescence polarization; 20S core pre-blocked with epoxomicin; calls only at 20 µM; hit rate 0.59% among 360,000;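 active means inhibition at 20 µM, scaled to each plate's controls, above about 33%, limit read from the data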
TPT1 inh = blocks Candida albicans tRNA 2'-phosphotransferase; recombinant caTPT1, FP RNA substrate dephosphorylation; inhibition, % at 5 µM; hit rate 0.81% among 300,000; AID 1962;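 active means inhibition above the mean of all tested compounds plus 3 SD, set per screening campaign, cut at about 24% in these data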
HNF4A DNA FP = change in binding of human HNF4 alpha to DNA. P41235. HNF4a-FITC DNA binding, fluorescence polarization, 1 h. activity change, % at 10 µM. hit rate 0.3% among 360,000; in the data active means activity change above about 30%, passing the limit was not always enough
SENP1 FRET inh = blocks the human SENP1 SUMO protease catalytic domain; Q9P0U3; inhibition, % at 10 µM; hit rate 0.21% among 360,000; recombinant SENP1 catalytic domain, CyPet-SUMO1-YPet FRET cleavage;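 active means inhibition at least 30% at 10 µM, raw YFP signal under a set limit, fluorescence ratio 0.5 to 1.5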
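Test system: hSENP1 catalytic domain, recombinant; Amount: 20 pM final SENP1 enzyme; Medium: Tris pH 8 buffer plus EDTA, NaCl, BME, BSA, NP40, catalase; Schedule: 50 min enzyme reaction, room temperature, light-protected; Technique: FRET fluorescence in CFP and YFP emission channels; Controls: no-enzyme wells low, DMSO-plus-enzyme wells high control.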
Rpn11 confirm = Rpn11 inhibition confirmation, single concentration | shares compounds with Rpn11 inh | purified human 26S proteasome, Ub4-pepOG fluorescence polarization; proteasome pretreated with epoxomicin | inhibition, % at 20 µM | hit rate 29% among 1,900 | AID 602318
MMP-2 inh = counter-screen for RPN11 inhibitors: inhibition of human MMP-2. shares compounds with Rpn11 inh. recombinant MMP-2, FRET peptide cleavage fluorescence. inhibition, % at 20 µM. hit rate 4% among 1,900. AID 602330;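 further: human MMP-2 activated beforehand with APMA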
Thrombin inh = blocks bovine thrombin, flagging nonselective RPN11 hits; shares compounds with Rpn11 inh; bovine thrombin cleavage of Ub4-pepOG, fluorescence polarization; inhibition, % at 20 µM; hit rate 13% among 1,900;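 active means mean inhibition at least 40% at 20 µM, or signal 3 deviations below plate average, so some actives read negative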
Target sequence (P00735 whole entry, looked up): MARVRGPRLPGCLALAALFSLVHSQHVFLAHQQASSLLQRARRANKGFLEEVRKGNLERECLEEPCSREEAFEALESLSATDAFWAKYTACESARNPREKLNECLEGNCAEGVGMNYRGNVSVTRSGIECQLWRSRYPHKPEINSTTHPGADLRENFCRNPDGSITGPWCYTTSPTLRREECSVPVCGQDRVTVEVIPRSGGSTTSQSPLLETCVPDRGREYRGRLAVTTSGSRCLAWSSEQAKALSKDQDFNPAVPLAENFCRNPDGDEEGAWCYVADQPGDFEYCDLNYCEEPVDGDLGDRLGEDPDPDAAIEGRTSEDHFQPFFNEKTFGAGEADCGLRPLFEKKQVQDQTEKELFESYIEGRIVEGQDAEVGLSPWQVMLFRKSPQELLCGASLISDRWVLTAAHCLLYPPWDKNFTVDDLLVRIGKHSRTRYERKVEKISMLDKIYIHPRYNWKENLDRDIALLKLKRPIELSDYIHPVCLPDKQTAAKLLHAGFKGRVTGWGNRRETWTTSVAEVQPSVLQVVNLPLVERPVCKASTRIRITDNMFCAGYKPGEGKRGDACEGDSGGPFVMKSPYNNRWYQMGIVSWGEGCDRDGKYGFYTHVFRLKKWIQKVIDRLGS
Large screens that a line does not name were inactive (follow-up assays come after a bar, where shown). Sampled rows, rich in hits. Any-hit rate of the full collection: about 1.8%. Unless noted, no stated cut-off is given here; in the data, active means inhibition above about 40%; inactive means the rest.

COc1ccc(N2CCN(C(=O)CSc3ncccc3-c3nc4ccccc4[nH]3)CC2)cc1	Rpn11 inh active | Rpn11 confirm inactive | MMP-2 inh inactive | Thrombin inh inactive
Cc1c(CNCCC2=CCCCC2)c(C(=O)O)c(C)n1Cc1ccccc1	none
CN(C)S(=O)(=O)N1CCc2ccc(NC(=O)C3CCCO3)cc2C1 (stereo not given)	none (no result: TPT1 inh)
COCCCNc1nc2c(c(=O)n(Cc3ccc(Cl)cc3)c(=O)n2C)n1C	none
O=C(N/N=C\c1cc([N+](=O)[O-])ccc1N1CCCC1)c1ccccn1	none
CCOC(=O)CSc1cccc2cccnc12	Rpn11 inh active | Rpn11 confirm inactive | MMP-2 inh inactive | Thrombin inh inactive
COC(=O)c1sccc1NC(=O)c1ccncc1	Rpn11 inh active | Rpn11 confirm inactive | MMP-2 inh inactive | Thrombin inh inactive
CCOC(=O)c1ccc(-n2cccc2/C=C2\NC(=O)NC2=O)cc1	Rpn11 inh active (no result: UBC9 SUMO inh, TPT1 inh) | Rpn11 confirm inactive | MMP-2 inh inactive | Thrombin inh inactive
O=C(N/N=C/c1cc(Cl)cc([N+](=O)[O-])c1O)c1ccccc1NS(=O)(=O)c1cccs1	UBC9 SUMO inh 100, Rpn11 inh active | Rpn11 confirm 129 | MMP-2 inh inactive | Thrombin inh inactive
CCCOc1cccc(C2C(C(=O)c3ccc(C)o3)=C(O)C(=O)N2c2nc(C)c(C(C)=O)s2)c1 (stereo not given)	Rpn11 inh active | Rpn11 confirm inactive | MMP-2 inh inactive | Thrombin inh inactive
COc1ccc(Cn2cc(CN3CC(N4CCN(C)CC4)CS3(=O)=O)nn2)cc1 (stereo not given)	none (no result: UBC9 SUMO inh, Rpn11 inh, TPT1 inh)
N#C/C(=C\c1cn(Cc2ccccc2)c2ccccc12)C(=O)NCc1ccco1	none
C=CC(=C)CC(NC)c1ccccc1 (stereo not given)	CSN deneddyl inh 47.4, Rpn11 inh active | Rpn11 confirm inactive | MMP-2 inh inactive | Thrombin inh inactive
CCOC(=O)C1=CN(Cc2cccc(F)c2)S(=O)(=O)N(C)C1c1cccc(OC)c1 (stereo not given)	none (no result: UBC9 SUMO inh, TPT1 inh)
OCCC1CN(Cc2ccon2)CCN1Cc1ccccc1 (stereo not given)	none
COc1ccc(Cc2c(C(C)(C)C)nc3ccc(C)cn23)c(C)c1	none (no result: UBC9 SUMO inh, TPT1 inh)
O=C(c1cccn(Cc2cccc(Cl)c2)c1=O)N1CCOCC1	none
Cc1cc(C)c(NC(=O)CCCSc2nnc(N)s2)c(C)c1	none
O=c1c2c3c(sc2nc2n1N=C(c1cccs1)CS2)CCCC3	Rpn11 inh active | Rpn11 confirm inactive | MMP-2 inh inactive | Thrombin inh inactive
O=C(CSc1nc(Nc2ccccc2)nc(N2CCOCC2)n1)Nc1ccc(Br)cc1F	none
CN(C)S(=O)(=O)c1cccc(C(=O)N2CCN(Cc3ccccc3)CC2)c1	Rpn11 inh active | Rpn11 confirm inactive | MMP-2 inh inactive | Thrombin inh inactive
Cc1cc(NC(=O)CSc2nc3cc(Cl)ccc3s2)no1	none
COc1ccc(Cc2c(-c3ccc(Cl)cc3)nc3c(C)cc(Br)cn23)c(C)c1	Rpn11 inh active (no result: UBC9 SUMO inh, TPT1 inh) | Rpn11 confirm inactive | MMP-2 inh inactive | Thrombin inh inactive
CCCCn1c(NC(=O)CC)c(C#N)c2nc3ccccc3nc21	Rpn11 inh active | Rpn11 confirm inactive | MMP-2 inh inactive | Thrombin inh inactive
O=C(CSc1nnc(SCc2ccc(Cl)cc2)s1)N/N=C/c1c[nH]c2ccccc12	Rpn11 inh active, HNF4A DNA FP 112.1 (no result: UBC9 SUMO inh) | Rpn11 confirm 68.5 | MMP-2 inh inactive | Thrombin inh inactive
NNC(=O)c1ccc(CSc2cccc3cccnc23)cc1	none
COc1ccc(-n2nc3c(N4CCC(C(=O)N5CCCCCC5)CC4)nnc(C)c3c2C)cc1	Rpn11 inh active | Rpn11 confirm inactive | MMP-2 inh inactive | Thrombin inh inactive
COC(=O)c1ccc(/C=N/OCC(=O)NCCc2ccc(OC)c(OC)c2)cc1	Rpn11 inh active | Rpn11 confirm inactive | MMP-2 inh inactive | Thrombin inh inactive
O/N=C(/c1ccc(F)cc1)C1CC1c1c(F)cccc1Cl (stereo not given)	none
COC(=O)[C@@]12CCCN1[C@H](c1ccc(-c3ccc(C(C)=O)cc3)c(OC)c1)[C@H]1C(=O)N(C)C(=O)[C@H]12	none (no result: UBC9 SUMO inh)
O=c1cc(-c2ccc(Cl)c(Cl)c2)[nH][nH]1	none
CCCCc1ccc(-c2csc(/C(C#N)=C\c3ccco3)n2)cc1	Rpn11 inh active | Rpn11 confirm inactive | MMP-2 inh inactive | Thrombin inh inactive
Cc1ccc([N+](=O)[O-])c2c1C(N1CCCCC1)C(C)(C)O2 (stereo not given)	none
COC(=O)c1c(C(=O)OC)c(-c2ccccc2)n2c1CCC2	none
O=C(Nc1ccccc1)c1cnc2ccccc2n1	Rpn11 inh active | Rpn11 confirm inactive | MMP-2 inh inactive | Thrombin inh inactive
O=C1CS(=O)(=O)N(Cc2ccccc2F)c2ccc(Br)cc21	Rpn11 inh active (no result: UBC9 SUMO inh, TPT1 inh) | Rpn11 confirm inactive | MMP-2 inh inactive | Thrombin inh inactive
CC(C)N1CCc2c(sc(NC(=O)c3nc4ccccc4s3)c2C(N)=O)C1	Rpn11 inh active | Rpn11 confirm inactive | MMP-2 inh inactive | Thrombin inh inactive
CC1(C)Oc2ccc(C(=O)NC3CC3)cc2N(CC(=O)N2CCOCC2)C1=O	none
O=C(O)CN1C(=O)CNC1=O	none
CC1(C)Oc2ccc(C(=O)NC3CCCC3)cc2N(CC(=O)N2CCOCC2)C1=O	Rpn11 inh active | Rpn11 confirm inactive | MMP-2 inh inactive | Thrombin inh inactive
COc1ccc(Nc2nc(-c3c[nH]c4ccccc34)cs2)cc1	Rpn11 inh active | Rpn11 confirm inactive | MMP-2 inh inactive | Thrombin inh inactive
O=C(c1ccccc1)c1ccc(OC(=O)C2CCCCC2)cc1	none
COc1cccc(N2CC(C(=O)Nc3nnc(SCCN4CCOCC4)s3)CC2=O)c1 (stereo not given)	Rpn11 inh active | Rpn11 confirm inactive | MMP-2 inh inactive | Thrombin inh inactive
